# According to ChEMBL document CHEMBL4480426, “Novel multi-target directed ligands based on annelated xanthine scaffold with aromatic substituents acting on adenosine receptor and monoamine oxidase B. Synthesis, in vitro and in silico studies” (Bioorg Med Chem, 2019):
# Tests used:
# [1] = target: T1, Adenosine receptor A2b (Homo sapiens) (UniProt P29275); assay: Displacement of [3H]PSB603 from recombinant human adenosine A2b receptor expressed in HEK293 cells at 1 uM relative to control; format: cell-based
# T1 sequence (whole entry): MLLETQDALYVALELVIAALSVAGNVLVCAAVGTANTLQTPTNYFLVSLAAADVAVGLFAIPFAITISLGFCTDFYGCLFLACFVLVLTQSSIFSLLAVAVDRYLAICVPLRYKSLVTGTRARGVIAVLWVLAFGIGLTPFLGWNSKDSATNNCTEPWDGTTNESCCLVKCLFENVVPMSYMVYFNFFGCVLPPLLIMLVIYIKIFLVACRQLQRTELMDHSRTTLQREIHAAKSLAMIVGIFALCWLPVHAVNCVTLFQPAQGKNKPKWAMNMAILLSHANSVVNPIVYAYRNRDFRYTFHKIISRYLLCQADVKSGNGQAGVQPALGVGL
# Procedure, shortened: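 Purchased membranes of HEK cells expressing human A2A ([3H]MSX-2) or human A2B ([3H]PSB-603). A single high compound concentration is screened first; for potent compounds, full inhibition curves spanning 3 orders of magnitude. At least three independent experiments.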
# Adenosine receptor A2b = target: T2, Adenosine receptor A2b (Homo sapiens, UniProt P29275); assay: Displacement of [3H]PSB603 from recombinant human adenosine A2b receptor expressed in HEK293 cells; format: cell-based
# T2 sequence (P29275 whole entry): T1 sequence (whole entry)
# HepG2 = assay: Hepatotoxicity against human HepG2 cells assessed as reduction in cell viability at 0.5 to 1 uM measured after 72 hrs by CellTiter96 Aqueous non-radioactive cell proliferation assay; format: toxicity, cell-based; settings: hepg2, 72 h
# Procedure, shortened: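 HepG2 cells seeded at 1.5×10^4 cells/well in MEM with 4.5 g/L glucose and 10% FBS, grown 24 h at 37 °C, 5% CO2. Compounds diluted in the same medium and applied for 72 h. CellTiter 96 AQueous reagent then added for 2 h, absorbance read at 490 nm. One-way ANOVA with Bonferroni post test.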
compound,measurement,setting,value
Cn1c(=O)c2c(nc3n2CCCCN3Cc2ccc(Cl)c(Cl)c2)n(C)c1=O,inhibition,[1],40%
same,Ki,Adenosine receptor A2b,> 1000 nM
same,Activity,HepG2,Toxic
